Screening results (PubChem)
Shown are actives, neighbours in structure and some others; about 2.3% of the full set was active somewhere.
TRPC6 act: mouse TRPC6 channel activation. 0.13% of 310,000 active. HEK293-TRPC6 membrane potential dye fluorescence; stronger effect = higher value. AID 2550. B-score at 10 µM. Q61143;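 active = B-score of the integrated fluorescence ratio above library mean plus 3 SD, and starting fluorescence ratio within library mean plus 5 SD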;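 also: higher score means more depolarization so channel activation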
TRPC4 act: TRPC4 (mouse) channel activation; 0.49% of 310,000 active; HEK293 TRPC4beta/mu-opioid, Fluo4 calcium fluorescence; stronger effect = higher value; AID 2237; Q9QUQ5; B-score at 10 µM;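 active = B-score above 5 SD of library B-scores, and initial fluorescence ratio not above library mean plus 5 SD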;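 also: positive B-score marks a calcium rise read as TRPC4 activation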
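Material: TRPC4beta and mu-opioid receptor HEK293 stable cells | Incubation: 45 min room-temperature Fluo4 loading, 110 s read | Detection: Kinetic Fluo4 calcium fluorescence | Measure: Integrated baseline-normalised fluorescence ratio, converted to per-well B score | Benchmarks: Low control buffer alone, high control maximal DAMGO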
TRPC4 potent: allosterically enhances the mouse TRPC4 cation channel; Q9QUQ5; AID 2227; B-score at 10 µM; HEK293 TRPC4beta/mu-opioid, DAMGO EC20, Fluo-4 Ca2+ flux; stronger effect = higher value; 0.42% of 310,000 active;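 active = B-score of calcium response area above 5 SD of library B-scores, with initial fluorescence ratio within 5 SD of library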;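 also: B-score of integrated fluorescence ratio over time as area under calcium response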
TRPC4 inh: blocks the mouse TRPC4 cation channel; B-score at 10 µM; HEK293 TRPC4beta/mu-opioid, DAMGO-evoked Fluo4 calcium flux; stronger effect = lower value; Q9QUQ5; 0.39% of 300,000 active;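 active = B-score over 3 SD under the library average, no early fluorescence shift, positive overall ratio signal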
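System: stable TRPC4beta/mu-opioid receptor HEK293 cells; Dosing: single-point compound dosing; Measured by: Fluo4 Ca2+ flux fluorescence; Read-out basis: per-well B score of integrated baseline-normalized Fluo4 ratio.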
TRPC6 inh: inhibitors of mouse TRPC6 channel; HEK293-TRPC6, membrane potential dye, ACh-evoked depolarization; stronger effect = lower value; B-score at 10 µM; 1.1% of 310,000 active; AID 2553;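 active = B-score under library mean minus 3 SD, initial fluorescence not abnormally high, positive integrated signal ratio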;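 also: B-score derived from integrated fluorescence ratio over the kinetic read; more negative B-score means stronger inhibition of depolarization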
* marks the source's active call; other numbers are inactive results; i = inactive.

SMILES	TRPC6 act	TRPC4 act	TRPC4 potent	TRPC4 inh	TRPC6 inh
C=CCc1ccccc1OCC(O)CN1CCN(c2ccccc2OC)CC1 (configuration not stated)	i	i	i	-6*	i
FC(F)(F)c1ccnc(N2CCN(Cc3cnc(-c4ccccc4)[nH]3)CC2)c1	i	i	i	-7*	i
CCOC(=O)C1(Cc2cccc(OC)c2)CCN(Cc2ccc3c(c2)OCCO3)CC1	i	56*	i	i	i
CCOC(=O)C1=C(C)N(C)C(=S)NC1c1cccc(Cl)c1Cl (configuration not stated)	i	i	21*	i	i
Clc1ccc(CONc2ncnc3nonc23)c(Cl)c1	i	i	30*	i	i
CC1(C)CC(=O)C(C=NCCN2CCN(C(=O)CCl)CC2)=C(O)C1	i	i	34*	i	i
CNC(=S)N(CCc1c(C)[nH]c2ccc(Cl)cc12)Cc1cccnc1	i	i	i	i	i
Cc1ccc(C)c(NS(=O)(=O)c2cc(C(=O)NCc3ccccn3)ccc2Cl)c1	i	i	i	i	i
CCN(CC)CCn1c(=N)n(CC(O)COc2cccc(C)c2)c2ccccc21 (configuration not stated)	i	i	i	-5*	i
O=C(Nc1cccc([N+](=O)[O-])c1)c1ccc(N2CCCC2=O)cc1	i	i	i	i	i
COCc1cnc(C)nc1N	i	i	i	i	i
COCCNc1nc2nonc2nc1N1C[C@H]2CC[C@H]1C2	i	i	i	i	i
COc1ccccc1N1CCN(C2CCCN(C(=O)c3oc(C)cc3C)C2)CC1 (configuration not stated)	i	54*	i	i	i
O=C(N/N=C/c1ccccc1F)NC1CCCCC1	i	177*	21*	i	i
COC(=O)c1cccc(NC(=O)CSc2nnc(C3CC3)n2C)c1	i	i	i	i	i
COc1ccc(/C=C/C(=O)NCCCN2CCOCC2)cc1	i	i	i	i	i
CCSC1=N/C(=C\c2ccc(OC)cc2)C(=O)N1	i	i	86*	i	i
CN(C)S(=O)(=O)N1CCN(c2ccc([N+](=O)[O-])c(NC3CC3)c2)CC1	i	i	10*	i	i
Cc1ccc([N+](=O)[O-])c(OCCN2CCCCCC2)c1	i	i	i	i	i
Cc1ccccc1CN1CCCC(C(=O)Nc2ccccc2Oc2cccnc2)C1 (configuration not stated)	i	i	i	-7*	i
CCSc1nc2sc3c(c2c2nnc(SCC(=O)NCc4ccco4)n12)CCCC3	i	i	i	i	i
COc1ccc(C(CNC(=O)c2cccc(S(=O)(=O)NCc3ccccc3)c2)N(C)C)cc1 (configuration not stated)	i	159*	i	i	i
Cc1cc(Cl)ccc1Oc1ncnc2oc(-c3ccccc3)cc12	i	i	i	i	i
Cc1ccc(C)c(N2CCN(CCCNC(=O)CCn3c(=O)c4cccn4c4cccnc43)CC2)c1	i	i	i	i	i
COc1cc(CN2CCCC(CO)(Cc3ccccc3C)C2)cc2c1OCO2 (configuration not stated)	i	i	i	-6*	i
CCOc1ccccc1Nc1nnc(SCc2nnc(-c3cc(OC)c(OC)c(OC)c3)o2)s1	i	i	21*	i	i
Cc1ccc(-c2cn(-c3ccccc3)c(SCC(N)=O)n2)cc1C	i	i	21*	i	i
CCOc1ccc(CN(C)CC(=O)NNC(=O)c2ccc(Cl)cc2)cc1OC	i	i	17*	i	i
C#CCCOC(=O)N1C2=NC(C(=O)OC)=C(C(=O)OC)[C@@H]3N(C)c4ccccc4[C@]23C[C@H]1C(=O)OC	i	i	i	i	i
